Screens as filed in PubChem.
Most compounds without a hit are left out; they make up all but 1.6% or so of the library.
ABHD4 inh: inhibits mouse alpha/beta hydrolase domain 4. Q8VD66. purified mABHD4, FP-Rh probe fluorescence polarization. inhibition, % at 8.92 µM. hit rate 0.54% among 370,000;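 active = inhibition exceeding the mean over every tested compound plus 3 SD, cut at about 30% in these data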;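 also: 0% = plate median of compound wells and 100% = S159A mutant with DMSO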
Target sequence (Q8VD66 whole entry, looked up, the tested form may be a part): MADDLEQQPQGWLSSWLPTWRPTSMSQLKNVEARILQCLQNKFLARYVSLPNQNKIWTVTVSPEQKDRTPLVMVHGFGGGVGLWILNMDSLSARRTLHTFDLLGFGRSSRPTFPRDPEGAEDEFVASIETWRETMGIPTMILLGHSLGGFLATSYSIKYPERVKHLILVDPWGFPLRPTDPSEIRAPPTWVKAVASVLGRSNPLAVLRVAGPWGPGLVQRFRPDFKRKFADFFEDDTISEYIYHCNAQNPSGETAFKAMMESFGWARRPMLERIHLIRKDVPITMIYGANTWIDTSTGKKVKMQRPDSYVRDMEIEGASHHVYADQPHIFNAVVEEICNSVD
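Test system: mABHD4 protein | Buffer or medium: HEPES pH 7.0 buffer, 150 mM NaCl, 0.01% Pluronic F-127 | Probe or stimulus: FP-Rh fluorescent activity-based probe, added after compound pre-incubation | Timing: Pre-incubation 45 min, probe exposure 60 min, at 25 °C | Technique: Fluorescence polarization, excitation 525 nm, emission 598 nm, BODIPY TMR filters | Repeats: Single well per compound (singlicate)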
DAGLB inh: diacylglycerol lipase beta (human) inhibition; hit rate 0.059% among 340,000; inhibition, % at 5.17 µM; Q8NCG7; HEK293T DAGLB membrane lysate, EnzChek fluorogenic substrate; in the data active = inhibition above about 34%;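 also: 0% = enzyme with vehicle and 100% = wells lacking enzyme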
SIAE inh: human SIAE inhibition, primary screen. SIAE FP-Rh probe binding, fluorescence polarization. inhibition, % at 9.66 µM. hit rate 0.69% among 370,000;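 active = inhibition above a cutoff: mean of compounds within the control limits plus 3 SD of those, cut at about 17% in these data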;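 also: 0% = plate median of compound wells and 100% = probe without SIAE protein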
HTRA1 inh: HTRA1 (human) protease inhibition; Q92743; recombinant HTRA1, FP-rhodamine activity-based probe, fluorescence polarization; inhibition, % at 5.96 µM; hit rate 0.5% among 340,000; AID 504803; in the data active = inhibition above about 36%;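 also: 0% = enzyme with DMSO and 100% = wells lacking enzyme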
TCR CD3 inh: blocks the human TCR-CD3 interaction; TAMRA-labeled TCR probe fluorescence, biochemical; inhibition, % at 9.4 µM; hit rate 0.37% among 360,000; AID 651800; in the data active = inhibition above about 19%;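 also: recombinant mutant TCR 2C K166C tagged with TAMRA read by polarization; 0% = receptor in buffer alone and 100% = receptor with positive control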
SIAE confirm: human SIAE inhibition, confirmation | shares compounds with SIAE inh | SIAE FP-Rh activity-based probe, fluorescence polarization | inhibition, % at 9.66 µM | hit rate 13% among 2,300;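 active = mean inhibition of the replicates above the hit cutoff set in the primary screen, cut at about 17% in these data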;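 also: 0% = SIAE with DMSO and probe and 100% = probe without SIAE; inhibitors lower polarization as more probe stays unbound to SIAE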
Active calls of the source: *.

Screening Cc1ccc(NC(=O)[C@@H]2CC(=O)O[C@@H]2c2ccccc2)c(C)c1 returned ABHD4 inh 10 and SIAE inh 0.
`CC(C)c1ccc(NC(=O)Cc2cn(C)c3ccccc23)cc1` gave ABHD4 inh -4, DAGLB inh -20, SIAE inh 3, HTRA1 inh -17 and TCR CD3 inh 4.
CC(C)(C)N(Cc1cn(Cc2ccccc2)nn1)S(=O)(=O)c1ccc(F)cc1Br was read as ABHD4 inh -4 and SIAE inh -2.
COc1ccc(O)c(/C=N/NC(=S)NCCc2ccccc2)c1 was read as ABHD4 inh 7, DAGLB inh 7, SIAE inh 18*, HTRA1 inh 26, TCR CD3 inh 9 and SIAE confirm 9.
O=C(CN1CCN(c2ccc(O)cc2)CC1)Nc1cc(S(=O)(=O)N2CCCCC2)ccc1Cl was read as ABHD4 inh 17, DAGLB inh 5, SIAE inh 21*, HTRA1 inh 4, TCR CD3 inh 1 and SIAE confirm 2.
`CC(OC(=O)c1ccc(Cl)nc1)C(=O)NC1CCCC1` (stereo not drawn) gave ABHD4 inh 0, DAGLB inh -2, SIAE inh 19*, HTRA1 inh -1, TCR CD3 inh -5 and SIAE confirm -2.
Screening N=C(N)CCCOc1ccccc1-c1ccccc1 returned ABHD4 inh 5, DAGLB inh 2, SIAE inh 20*, HTRA1 inh -3, TCR CD3 inh 3 and SIAE confirm -2.
Screening CCc1ccc(O)c(CNCCNCc2cc(CC)ccc2O)c1 returned ABHD4 inh 20, DAGLB inh -23, SIAE inh -2, HTRA1 inh 25 and TCR CD3 inh -1.
For Cc1ccc(-n2nc3ccc(N)cc3n2)cc1Cl the results were ABHD4 inh 2, DAGLB inh 0, SIAE inh 0, HTRA1 inh 5 and TCR CD3 inh -3.
For CCC1(c2ccc(F)cc2)NC(=O)N(CC(=O)N(C)C2CCS(=O)(=O)C2)C1=O (stereo not drawn) the results were ABHD4 inh -1, DAGLB inh 0, SIAE inh 21*, HTRA1 inh 7, TCR CD3 inh -3 and SIAE confirm -2.
Screening Cc1ccc(S(=O)(=O)Nc2c(C)n(C)n(-c3ccccc3)c2=O)cc1C(=O)OC(C)C(=O)N(C)c1ccccc1 (stereo not drawn) returned ABHD4 inh 1, DAGLB inh 2, SIAE inh 21*, HTRA1 inh -2, TCR CD3 inh 3 and SIAE confirm 3.
Cc1cccc(OCCC(=O)NNC(=O)Cn2nc(C)cc2C)c1 was read as ABHD4 inh -2, DAGLB inh 0, SIAE inh -6, HTRA1 inh -1 and TCR CD3 inh -4.
`CC(NC(=O)C(NC(=O)OCc1ccccc1)C(C)O)C(=O)OCc1ccccc1` (stereo not drawn) gave ABHD4 inh 7, SIAE inh 4 and TCR CD3 inh 0.
`O=C(CCl)Nc1c(C(=O)Nc2ccc3c(c2)OCCO3)oc2ccccc12` gave ABHD4 inh -10, DAGLB inh -3, SIAE inh 20*, HTRA1 inh -10, TCR CD3 inh -11 and SIAE confirm -7.
COc1cc(/C=C/C(=O)OCC(=O)N2CCc3ccccc3C2)ccc1O was read as ABHD4 inh 3, DAGLB inh -2, SIAE inh 21*, HTRA1 inh 1, TCR CD3 inh 4 and SIAE confirm 1.
O=[N+]([O-])c1ccc(N2CCN(Cc3ccc4c(c3)OCO4)CC2)nc1 was read as ABHD4 inh -5, DAGLB inh -1, SIAE inh 24*, HTRA1 inh 3, TCR CD3 inh -9 and SIAE confirm 0.
CC(=O)Nc1cc(-c2ccccc2N(C)C)cn2c(-c3cccc(C(F)(F)F)c3)cnc12 was read as ABHD4 inh 24, SIAE inh 18*, TCR CD3 inh 16 and SIAE confirm 9.
For O=C1CC(c2ccc(F)cc2)C(n2cncn2)C(O)=C1C1NCCc2ccccc21 (stereo not drawn) the results were ABHD4 inh 0, DAGLB inh -1, SIAE inh 26*, HTRA1 inh 0, TCR CD3 inh 5 and SIAE confirm 4.
`O=C1c2ccccc2C(=O)N1Cc1ccco1` gave ABHD4 inh 5, DAGLB inh 0, SIAE inh 2, HTRA1 inh -2 and TCR CD3 inh 7.
`Cc1ccc([N+](=O)[O-])cc1NC(=O)C1CCN(S(C)(=O)=O)CC1` gave ABHD4 inh 5, DAGLB inh 0, SIAE inh 20*, HTRA1 inh 0, TCR CD3 inh 1 and SIAE confirm 3.
`COc1ccc(-c2cc3ccccc3n2CC(O)CN2CCC(C)CC2)cc1` (stereo not drawn) gave ABHD4 inh 11, DAGLB inh -2, SIAE inh -1, HTRA1 inh -9 and TCR CD3 inh 1.
Cc1cc(=O)[nH]c(SCC(=O)NCC2CCCO2)n1 (stereo not drawn) was read as ABHD4 inh -2, DAGLB inh -2, SIAE inh 2, HTRA1 inh 9 and TCR CD3 inh 5.
Screening COc1ccc2oc(=O)c(-c3csc(Nc4cccc(O)c4)n3)cc2c1 returned ABHD4 inh 11, DAGLB inh -2, SIAE inh 39*, HTRA1 inh -7, TCR CD3 inh 1 and SIAE confirm -5.
COc1ccc(/C=N\NC(=O)/C(=C\Nc2nccc(C)n2)NC(=O)c2ccccc2)cc1 was read as ABHD4 inh 14, DAGLB inh 0, SIAE inh 0, HTRA1 inh -8 and TCR CD3 inh -2.
Screening Fc1ccc(-c2csc(NC(=S)Nc3ccccc3)n2)cc1 returned ABHD4 inh -1, DAGLB inh -2, SIAE inh 17*, HTRA1 inh -14, TCR CD3 inh 1 and SIAE confirm 0.
For C=CCOC(=O)C1=C(C)N=c2sc(=C3C(=O)N(CC(=O)O)c4ccccc43)c(=O)n2C1c1ccc(OC)cc1 (stereo not drawn) the results were ABHD4 inh 18 and SIAE inh 5.
Screening Cc1ccc(-c2nc(Nc3ccc(N4CCOCC4)cc3)c3ccccc3n2)cc1 returned ABHD4 inh 2, SIAE inh 21*, TCR CD3 inh -4 and SIAE confirm 14.
CCOC(=O)[C@]12CCCC3=C1N(CCC3)C(=O)[C@@H](CC(=O)N1CCOCC1)C2 was read as ABHD4 inh 0 and SIAE inh -3.
